Assay results taken from ChEMBL document CHEMBL1926509, “Discovery of pyrazolo[1,5-a]pyridines as p110α-selective PI3 kinase inhibitors” (Bioorg Med Chem, 2012).

Experiments:
[1] = system: Mus musculus; test: Toxicity in human HCT116 cells xenografted Rag1 knockout mouse assessed as mortality at 20 mg/kg, ip qd for 14 days; type: organism-based, HCT-116; parameters: dose 20 mg/kg, route intraperitoneal; details: in vivo, 336 h
How it was run: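 Age-matched specific pathogen-free female Rag1-/- mice bearing subcutaneous HCT-116 tumours (5 × 10⁶ cells inoculated in PBS), n = 7 per group. Drug given ip at 20 mg/kg once daily for 14 days in 7.5% DMSO/42.5% PEG-400/20% 2-hydroxypropyl-β-cyclodextrin/30% water; controls received vehicle alone. Bodyweight recorded daily; mice culled when weight loss exceeded 20% of starting weight.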

[2] = system: Mus musculus; test: Toxicity in human HCT116 cells xenografted Rag1 knockout mouse assessed as body weight loss at 20 mg/kg, ip qd measured after 10 days relative to untreated control; type: organism-based, HCT-116; parameters: dose 20 mg/kg, route intraperitoneal; details: in vivo, 240 h
How it was run: (§1)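 Female specific-pathogen-free Rag1−/− mice carrying subcutaneous HCT-116 tumours, given 20 mg/kg ip daily for 14 days in a DMSO/PEG-400/hydroxypropyl-β-cyclodextrin/water vehicle; controls received vehicle; n = 7 per group. Bodyweight recorded daily; mice culled if loss exceeded 20% of starting weight.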

[3] = system: HCT-116; test: Antitumor activity against human HCT116 cells xenografted in Rag1 knockout mouse assessed as tumor growth inhibition at 20 mg/kg, ip qd for 14 days relative to untreated control; type: functional; details: HCT-116, ip, 336 h, route intraperitoneal, read-out: GI
How it was run: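 Female specific-pathogen-free Rag1−/− mice, age-matched, inoculated subcutaneously with 5×10⁶ HCT-116 cells in PBS. Dosed ip at 20 mg/kg q.d. for 14 days in 7.5% DMSO/42.5% PEG-400/20% hydroxypropyl-β-cyclodextrin/30% water; controls received vehicle only; n = 7 per group. Tumour volume measured three times weekly; 1-way ANOVA with Holm-Sidak comparison at study end.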

[4] = system: Mus musculus; test: Toxicity in human HCT116 cells xenografted Rag1 knockout mouse assessed as body weight loss at 20 mg/kg, ip qd measured up to day 10; type: organism-based, HCT-116; parameters: dose 20 mg/kg, route intraperitoneal; details: in vivo; how it was run: as §1

## Cc1ccc([N+](=O)[O-])cc1S(=O)(=O)N(C)/N=C/c1cnc2ccc(Br)cn12
[1]
  Activity: Non-toxic
[2]
  Activity: 15%
[3]
  inhibition in vivo at 20 mg/kg: 23.2%
[4]
  Activity: Non-toxic
